Experimental data as given in ChEMBL document CHEMBL2321722 (J Med Chem, 2013).

Experiments:
[1] = Dissociation constant, pKa of the compound at basic pH by pressure-assisted capillary electrophoresis; type: physicochemical
Method in brief: (§1)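 Ionization constants from a high-throughput screen using pressure-assisted capillary electrophoresis with mass spectrometry detection; stated accuracy ±0.2 pKa units.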

[2] = Dissociation constant, pKa of the compound at acidic pH by pressure-assisted capillary electrophoresis; type: physicochemical; method in brief: as §1
[3] = target: T1, Plasminogen (Homo sapiens, UniProt P00747); assay: Inhibition of plasminogen/fibrinogen interaction in pooled citreated human platelet-poor plasma assessed as inhibition of lysis of CaCl2/t-PA-induced clot by microtiter plate analysis; type: cell-free
T1 sequence (P00747 97-580 limits assumed): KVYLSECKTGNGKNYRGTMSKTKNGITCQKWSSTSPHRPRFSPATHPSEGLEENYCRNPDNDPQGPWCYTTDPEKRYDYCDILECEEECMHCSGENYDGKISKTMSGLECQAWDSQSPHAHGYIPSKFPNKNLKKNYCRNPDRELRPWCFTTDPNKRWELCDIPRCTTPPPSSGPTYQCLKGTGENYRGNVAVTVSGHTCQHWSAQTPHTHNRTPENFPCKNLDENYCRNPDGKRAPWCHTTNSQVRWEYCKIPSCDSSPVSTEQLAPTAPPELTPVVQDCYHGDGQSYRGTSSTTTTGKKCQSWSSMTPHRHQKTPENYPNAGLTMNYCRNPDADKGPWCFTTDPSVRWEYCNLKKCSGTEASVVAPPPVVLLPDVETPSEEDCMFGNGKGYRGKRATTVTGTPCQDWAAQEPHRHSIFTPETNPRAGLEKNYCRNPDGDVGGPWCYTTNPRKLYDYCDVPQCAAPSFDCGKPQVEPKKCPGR
T1 sequence (P00747 581-810 limits assumed): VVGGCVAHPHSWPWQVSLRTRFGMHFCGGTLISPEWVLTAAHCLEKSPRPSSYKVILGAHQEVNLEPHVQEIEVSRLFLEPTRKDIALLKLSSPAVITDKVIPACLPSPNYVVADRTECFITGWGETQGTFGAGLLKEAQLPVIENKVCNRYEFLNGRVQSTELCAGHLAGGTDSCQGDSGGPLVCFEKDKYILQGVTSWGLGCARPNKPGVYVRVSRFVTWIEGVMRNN

[4] = target: T1, Plasminogen; assay: Inhibition of human Glu-plasminogen/fibrinogen interaction in HEPES buffer assessed as inhibition of lysis of thrombin-induced clot preincubated for 15 mins prior to thrombin addition measured for 15 hrs by clot-lysis buffer assay
[5] = Lipophilicity, log D of the compound; type: physicochemical; conditions: octanol/water
[6] = Apparent permeability from apical to basolateral side in human Caco2 cells at pH 6.5 by LC/MS analysis; type: ADME, cell-based; conditions: Caco-2, pH 6.5

| Papp A→B [6] | SMILES | pKa [1] | pKa [2] | IC50 [3] | IC50 [4] | logD [5] |
| --- | --- | --- | --- | --- | --- | --- |
|  | C1CC(c2nnn[nH]2)CCN1 | 10.7 | 4.3 | > 100 µM | > 100 µM |  |
|  | Oc1cc(C2CCNCC2)on1 | 10.5 | 4 |  |  | < 0 |
| 7.83 ×10⁻⁶ cm/s | NC[C@H]1CC[C@H](C(=O)O)CC1 [TRANEXAMIC ACID] | 9.7 | 4.1 |  |  |  |
